Source: ChEMBL document CHEMBL4673212, “Investigation of synergistic antimicrobial effects of the drug combinations of meropenem and 1,2-benzisoselenazol-3(2H)-one derivatives on carbapenem-resistant Enterobacteriaceae producing NDM-1” (Eur J Med Chem, 2018)
In brackets after ≈: the same amount, converted by molar mass.

Columns and labels:
Enterobacter cloacae [1] = experiment: Synergistic antibacterial activity against carbapenem-resistant Enterobacter cloacae isolate 28 harboring TEM-1 and SHV-12 assessed as fractional inhibitory concentration index in presence of meropenem by CLSI protocol based assay; type: functional
Summary of the method: (§1)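 FIC index from MICs of compound alone, meropenem alone, and the 1:1 (mass) compound–meropenem combination, read by eye after overnight incubation in a CLSI-based assay. FIC index = MICcombo/MICcpd + MICcombo/MICMem. FIC index ≤0.5 counted as synergy. At least triplicate assays. Clinical NDM-1 isolates for 17-39; E. coli TG1 carrying the IncX3 blaNDM-1 plasmid for 15.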

Enterobacter cloacae [2] = experiment: Synergistic antibacterial activity against carbapenem-resistant Enterobacter cloacae isolate 19 harboring CTX-M-14 and KPC-2 assessed as fractional inhibitory concentration index in presence of meropenem by CLSI protocol based assay; type: functional
Escherichia coli [3] = experiment: Synergistic antibacterial activity against carbapenem-resistant Escherichia coli isolate 34 harboring CTX-M-15, TEM-1 and SHV-12 assessed as fractional inhibitory concentration index in presence of meropenem by CLSI protocol based assay; type: functional; summary of the method: as §1
Escherichia coli [4] = experiment: Synergistic antibacterial activity against carbapenem-resistant Escherichia coli isolate 33 harboring CTX-M-15 assessed as fractional inhibitory concentration index in presence of meropenem by CLSI protocol based assay; type: functional; summary of the method: as §1
Escherichia coli [5] = experiment: Synergistic antibacterial activity against carbapenem-resistant Escherichia coli isolate 06 harboring CTX-M-14, CTX-M-3 and SHV-12 assessed as fractional inhibitory concentration index in presence of meropenem by CLSI protocol based assay; type: functional; summary of the method: as §1
Klebsiella pneumoniae [6] = experiment: Synergistic antibacterial activity against carbapenem-resistant Klebsiella pneumoniae isolate 14 harboring CTX-M-14, KPC-2 and SHV-12 assessed as fractional inhibitory concentration index in presence of meropenem by CLSI protocol based assay; type: functional; summary of the method: as §1
Klebsiella pneumoniae [7] = experiment: Synergistic antibacterial activity against carbapenem-resistant Klebsiella pneumoniae isolate 04 harboring CTX-M-14, VIM-1, TEM-1 and SHV-12 assessed as fractional inhibitory concentration index in presence of meropenem by CLSI protocol based assay; type: functional; summary of the method: as §1
Enterobacter cloacae [8] = experiment: Growth inhibition of carbapenem-resistant Enterobacter cloacae isolate 28 harboring TEM-1 and SHV-12 by CLSI protocol based assay; type: functional
Enterobacter cloacae [9] = experiment: Growth inhibition of carbapenem-resistant Enterobacter cloacae isolate 22 harboring CTX-M-14, TEM-1 and SHV-12 by CLSI protocol based assay; type: functional
Enterobacter cloacae [10] = experiment: Growth inhibition of carbapenem-resistant Enterobacter cloacae isolate 19 harboring CTX-M-14 and KPC-2 by CLSI protocol based assay; type: functional
Enterobacter cloacae [11] = experiment: Growth inhibition of carbapenem-resistant Enterobacter cloacae isolate 18 harboring IMP-4 and TEM-1 by CLSI protocol based assay; type: functional
Enterobacter cloacae [12] = experiment: Growth inhibition of carbapenem-resistant Enterobacter cloacae isolate 10 harboring CTX-M-14, TEM-1 and SHV-12 by CLSI protocol based assay; type: functional
Citrobacter freundii [13] = experiment: Growth inhibition of carbapenem-resistant Citrobacter freundii isolate 43 by CLSI protocol based assay; type: functional
Citrobacter freundii [14] = experiment: Growth inhibition of carbapenem-resistant Citrobacter freundii isolate 35 harboring CTX-M-3, KPC-2 and SHV-12 by CLSI protocol based assay; type: functional
Citrobacter freundii [15] = experiment: Growth inhibition of carbapenem-resistant Citrobacter freundii isolate 17 harboring SHV-12 by CLSI protocol based assay; type: functional
Klebsiella oxytoca = experiment: Growth inhibition of carbapenem-resistant Klebsiella oxytoca isolate 16 harboring SHV-12 by CLSI protocol based assay; type: functional
Citrobacter freundii [16] = experiment: Growth inhibition of carbapenem-resistant Citrobacter freundii isolate 05 harboring SHV-12 by CLSI protocol based assay; type: functional
Escherichia coli [17] = experiment: Growth inhibition of carbapenem-resistant Escherichia coli isolate 06 harboring CTX-M-14, CTX-M-3 and SHV-12 by CLSI protocol based assay; type: functional
Klebsiella pneumoniae [18] = experiment: Growth inhibition of carbapenem-resistant Klebsiella pneumoniae isolate 14 harboring CTX-M-14, KPC-2 and SHV-12 by CLSI protocol based assay; type: functional
Klebsiella pneumoniae [19] = experiment: Growth inhibition of carbapenem-resistant Klebsiella pneumoniae isolate 04 harboring CTX-M-14, VIM-1, TEM-1 and SHV-12 by CLSI protocol based assay; type: functional
Enterobacter cloacae [20] = experiment: Potentiation of meropenem-induced antibacterial activity against carbapenem-resistant Enterobacter cloacae isolate 22 harboring CTX-M-14, TEM-1 and SHV-12 assessed as meropenem MIC by CLSI protocol based assay (Rvb >= 128 ug/ml); type: functional
Enterobacter cloacae [21] = experiment: Potentiation of meropenem-induced antibacterial activity against carbapenem-resistant Enterobacter cloacae isolate 19 harboring CTX-M-14 and KPC-2 assessed as meropenem MIC by CLSI protocol based assay (Rvb >= 128 ug/ml); type: functional
Enterobacter cloacae [22] = experiment: Potentiation of meropenem-induced antibacterial activity against carbapenem-resistant Enterobacter cloacae isolate 18 harboring IMP-4 and TEM-1 assessed as meropenem MIC by CLSI protocol based assay (reference value: 32 ug/ml); type: functional
Enterobacter cloacae [23] = experiment: Potentiation of meropenem-induced antibacterial activity against carbapenem-resistant Enterobacter cloacae isolate 10 harboring CTX-M-14, TEM-1 and SHV-12 assessed as meropenem MIC by CLSI protocol based assay (reference value: 64 ug/ml); type: functional
Enterobacter cloacae [24] = experiment: Potentiation of meropenem-induced antibacterial activity against carbapenem-resistant Enterobacter cloacae isolate 08 harboring CTX-M-14, TEM-1 and SHV-12 assessed as meropenem MIC by CLSI protocol based assay (reference value: 32 ug/ml); type: functional
Enterobacter cloacae [25] = experiment: Potentiation of meropenem-induced antibacterial activity against carbapenem-resistant Enterobacter cloacae isolate 07 harboring CTX-M-14, TEM-1 and SHV-12 assessed as meropenem MIC by CLSI protocol based assay (reference value: 64 ug/ml); type: functional
Citrobacter freundii [26] = experiment: Potentiation of meropenem-induced antibacterial activity against carbapenem-resistant Citrobacter freundii isolate 43 assessed as meropenem MIC by CLSI protocol based assay (Rvb >= 128 ug/ml); type: functional
Citrobacter freundii [27] = experiment: Potentiation of meropenem-induced antibacterial activity against carbapenem-resistant Citrobacter freundii isolate 17 harboring SHV-12 assessed as meropenem MIC by CLSI protocol based assay (reference value: 64 ug/ml); type: functional
Escherichia coli [28] = experiment: Potentiation of meropenem-induced antibacterial activity against carbapenem-resistant Escherichia coli isolate 33 harboring CTX-M-15 assessed as meropenem MIC by CLSI protocol based assay (reference value: 64 ug/ml); type: functional
Escherichia coli [29] = experiment: Synergistic antibacterial activity against Escherichia coli TG1 transformed with IncX3 plasmid expressing blaNDM-1 assessed as ratio of negative logarithm of fractional inhibitory concentration index to non-hydrogen atom in presence of meropenem incubated for overnight by CLSI protocol based assay; type: functional; conditions: time 12 hrs
Summary of the method: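 In E. coli TG1 carrying the IncX3 blaNDM-1 plasmid, the FIC index was taken from overnight CLSI-based MICs of compound, meropenem and their 1:1 mass mixture, read by eye. Synergistic efficiency = −ln(FIC index) divided by the number of non-hydrogen atoms. At least triplicate assays.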

[30] = Growth inhibition of Escherichia coli TG1 transformed with IncX3 plasmid expressing blaNDM-1 incubated for overnight by CLSI protocol based assay; conditions: 12 h
Escherichia coli [31] = experiment: Potentiation of meropenem-induced antibacterial activity against Escherichia coli TG1 transformed with IncX3 plasmid expressing blaNDM-1 assessed as bacterial growth inhibition by measuring meropenem MIC incubated for overnight by CLSI protocol based assay; type: functional; conditions: time 12 hrs

O=c1c2ccccc2[se]n1-c1ccccc1 [EBSELEN]
fractional inhibitory concentration index (FICI) (Enterobacter cloacae [1]): 2.5 | fractional inhibitory concentration index (FICI) (Enterobacter cloacae [2]): 2 | fractional inhibitory concentration index (FICI) (Escherichia coli [3]): 0.38 | fractional inhibitory concentration index (FICI) (Escherichia coli [4]): 0.38 | fractional inhibitory concentration index (FICI) (Escherichia coli [5]): 1 | fractional inhibitory concentration index (FICI) (Klebsiella pneumoniae [6]): 2 | fractional inhibitory concentration index (FICI) (Klebsiella pneumoniae [7]): 1 | MIC (Enterobacter cloacae [8]): ≥ 128 µg/mL | MIC (Enterobacter cloacae [9]): ≥ 128 µg/mL | MIC (Enterobacter cloacae [10]): ≥ 128 µg/mL | MIC (Enterobacter cloacae [11]): ≥ 128 µg/mL | MIC (Enterobacter cloacae [12]): ≥ 128 µg/mL | MIC (Citrobacter freundii [13]): ≥ 128 µg/mL | MIC (Citrobacter freundii [14]): ≥ 128 µg/mL | MIC (Citrobacter freundii [15]): ≥ 128 µg/mL | MIC (Klebsiella oxytoca): ≥ 128 µg/mL | MIC (Citrobacter freundii [16]): ≥ 128 µg/mL | MIC (Escherichia coli [17]): ≥ 128 µg/mL | MIC (Klebsiella pneumoniae [18]): ≥ 128 µg/mL | MIC (Klebsiella pneumoniae [19]): ≥ 128 µg/mL | MIC (Enterobacter cloacae [20]): ≥ 128 µg/mL | MIC (Enterobacter cloacae [21]): ≥ 128 µg/mL | MIC (Enterobacter cloacae [22]): 64 µg/mL | MIC (Enterobacter cloacae [23]): 64 µg/mL | MIC (Enterobacter cloacae [24]): 32 µg/mL | MIC (Enterobacter cloacae [25]): 16 µg/mL | MIC (Citrobacter freundii [26]): 32 µg/mL | MIC (Citrobacter freundii [27]): 16 µg/mL | MIC (Escherichia coli [28]): 16 µg/mL | Ratio (Escherichia coli [29]): 0.043 | MIC [30]: 64 µg/mL (≈ 233 µM) | MIC (Escherichia coli [31]): 16 µg/mL

CC(C)(C)OC(=O)NCCn1[se]c2ccccc2c1=O
fractional inhibitory concentration index (FICI) (Enterobacter cloacae [1]): 0.16 | fractional inhibitory concentration index (FICI) (Enterobacter cloacae [2]): 0.25 | fractional inhibitory concentration index (FICI) (Escherichia coli [3]): 0.09 | fractional inhibitory concentration index (FICI) (Escherichia coli [4]): 0.19 | fractional inhibitory concentration index (FICI) (Escherichia coli [5]): 0.13 | fractional inhibitory concentration index (FICI) (Klebsiella pneumoniae [6]): 0.13 | fractional inhibitory concentration index (FICI) (Klebsiella pneumoniae [7]): 0.5 | MIC (Enterobacter cloacae [8]): ≥ 128 µg/mL | MIC (Enterobacter cloacae [9]): ≥ 128 µg/mL | MIC (Enterobacter cloacae [10]): ≥ 128 µg/mL | MIC (Enterobacter cloacae [11]): ≥ 128 µg/mL | MIC (Enterobacter cloacae [12]): ≥ 128 µg/mL | MIC (Citrobacter freundii [13]): ≥ 128 µg/mL | MIC (Citrobacter freundii [14]): ≥ 128 µg/mL | MIC (Citrobacter freundii [15]): ≥ 128 µg/mL | MIC (Klebsiella oxytoca): ≥ 128 µg/mL | MIC (Citrobacter freundii [16]): ≥ 128 µg/mL | MIC (Escherichia coli [17]): ≥ 128 µg/mL | MIC (Klebsiella pneumoniae [18]): ≥ 128 µg/mL | MIC (Klebsiella pneumoniae [19]): ≥ 128 µg/mL | MIC (Enterobacter cloacae [20]): 16 µg/mL | MIC (Enterobacter cloacae [21]): 16 µg/mL | MIC (Enterobacter cloacae [22]): 16 µg/mL | MIC (Enterobacter cloacae [23]): 8 µg/mL | MIC (Enterobacter cloacae [24]): 4 µg/mL | MIC (Enterobacter cloacae [25]): 8 µg/mL | MIC (Citrobacter freundii [26]): 16 µg/mL | MIC (Citrobacter freundii [27]): 4 µg/mL | MIC (Escherichia coli [28]): 8 µg/mL | Ratio (Escherichia coli [29]): 0.153 | MIC [30]: >= 128 ug ml-1 | MIC (Escherichia coli [31]): 2 µg/mL
